Assay outcomes from PubChem.
Hits are enriched below; roughly 3.8% of the tested compounds scored in any of these assays.
NPY Y2 blocker: NPY-Y2 receptor antagonists, primary screen, cell-based | 140,000 tested, 0.99% active | inhibition, % at 2.7 µM | NPY-Y2 expressing cells, antagonist mode | Neuropeptide Y receptor type 2 (Homo sapiens), P49146; in the data active = inhibition above about 17%;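 note: 0% = vehicle with agonist challenge and 100% = reference antagonist with challenge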
INS promoter inh: inhibitors of insulin promoter-driven GFP, primary screen, imaging, TRM-6 cells, eGFP reporter, cell count | reporter expression induced with tamoxifen | inhibition, % at 2 µM | 130,000 tested, 0.9% active;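 active = inhibition above the mean plus 3 SD, with well images judged a real hit on visual review, cut at about 60% in these data, passing the limit was not always enough; inconclusive = inhibition over the cutoff but images rejected on review; inactive = inhibition not above the cutoff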
RAM inhibit: inhibitors of the yeast RAM network, primary screen, dse1pr::URA3 reporter, 5-FOA selection. S. cerevisiae dse1pr::URA3 reporter, 5-FOA growth OD615, 2 d; analog-sensitive cbk1-as2 kinase mutant strain. inhibition, % at 50 µM. 190,000 tested, 1.8% active;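 active = inhibition above a set limit, 3 SD over mean compound inhibition, cut at about 8.4% in these data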;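 note: 0% = DMSO-only wells with no growth and 100% = 10 µM 1-NA-PP1 full growth; inhibition rescues growth on 5-FOA so higher OD means more RAM inhibition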
NPY-Y2 PAM-ag: NPY-Y2 potentiators or agonists, primary screen, cell-based; cells expressing NPY-Y2, potentiator/agonist read-out; activation, % at 3.6 µM; 220,000 tested, 0.45% active; in the data active = activation above about 27%;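 note: cells stimulated with NPY near EC25 plus isoproterenol at EC100; 0% = vehicle plus submaximal agonist and 100% = vehicle plus saturating agonist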
NPY-Y1 antag: NPY-Y1 receptor antagonists, primary screen, cell-based; Neuropeptide Y receptor type 1 (Homo sapiens), P25929; HEK293-CNG Y1 cells, membrane potential fluorescence; NPY at EC95, then isoproterenol; inhibition, % at 3.6 µM; 200,000 tested, 1% active; AID 1040, 2008;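 active = inhibition above the campaign mean inhibition of all tested compounds plus 3 SD, cut at about 20% in these data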;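 note: 0% = DMSO wells given NPY plus isoproterenol and 100% = isoproterenol alone without NPY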
Target sequence (P25929 whole entry, looked up): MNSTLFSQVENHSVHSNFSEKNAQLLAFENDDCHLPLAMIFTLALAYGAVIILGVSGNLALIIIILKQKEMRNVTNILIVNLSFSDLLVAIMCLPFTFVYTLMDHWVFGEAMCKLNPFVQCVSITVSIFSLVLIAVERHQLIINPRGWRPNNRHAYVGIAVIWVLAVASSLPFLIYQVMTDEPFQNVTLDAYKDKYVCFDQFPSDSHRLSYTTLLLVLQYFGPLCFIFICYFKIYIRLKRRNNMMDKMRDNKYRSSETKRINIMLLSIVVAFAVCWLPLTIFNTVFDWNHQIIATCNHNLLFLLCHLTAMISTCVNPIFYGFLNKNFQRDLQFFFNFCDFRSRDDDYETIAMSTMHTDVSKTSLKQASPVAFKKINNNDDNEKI
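Assay system: HEK293 cells with Y1 receptor plus CNG channel | Probe or stimulus: NPY (25 nM), isoproterenol (1 µM), Ro 20-1724 (25 µM) | Timing: Compound incubation 1 h at room temperature, readout 45 min post-stimulation | Measured by: Membrane-potential fluorescent dye readout | Benchmarks: High control isoproterenol alone, low control NPY with isoproterenol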
NPY1 pot ag: NPY-Y1 receptor potentiators or agonists, primary screen, cell-based; 220,000 tested, 0.37% active; AID 1304, 2008; NPY-Y1 expressing cells, potentiator/agonist activation; activation, % at 3.6 µM; in the data active = activation above about 33%, passing the limit was not always enough;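 note: cells stimulated with NPY at EC10 then isoproterenol at EC100; 0% = low agonist plus stimulus and 100% = saturating agonist plus stimulus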
Active calls of the source: *; ? = inconclusive; / = no result shown.

SMILES | NPY Y2 blocker | INS promoter inh | RAM inhibit | NPY-Y2 PAM-ag | NPY-Y1 antag | NPY1 pot ag
CCOc1ccc(OCCN2CCCCC2)cc1 | -0.4 | 61.5* | 1.2 | 2.9 | 2.6 | -20.0
Nc1c2c(nc3ccc(Br)cc13)N(Cc1ccccc1)CC2 | -0.4 | 69.2* | 1.1 | -6.5 | -4.7 | 2.6
Cc1ccc(SCCNC(=O)/C=C/c2ccc([N+](=O)[O-])cc2)cc1 | 9.4 | -24.3 | 0.9 | -13.7 | 5.8 | -45.4
Cc1ccc(S(=O)(=O)N2CCC(C(=O)NCCc3ccc(S(N)(=O)=O)cc3)CC2)cc1 | 0.9 | -41.8 | 8.9* | 7.2 | -0.1 | 14.3
O=C(NCc1cccs1)C1CCCN1C(=O)Nc1ccccc1 (centres undefined) | 0.1 | / | -1.7 | 102.0* | -16.5 | 110.5*
CCOC(=O)C1CCCN(Cc2c(C(=O)N3CCCCC3)nc3c(C)cccn23)C1 (centres undefined) | / | / | 1.7 | -17.3 | 1.9 | 9.5
COc1ccc(S(=O)(=O)Nc2cccc(Cl)c2)cc1OC | -0.2 | -153.8 | 1.4 | 58.2* | -15.0 | 68.2*
COc1ccc(N2CCN(C(CNS(=O)(=O)c3cc(F)ccc3F)c3cccnc3)CC2)cc1 (centres undefined) | 0.6 | 6.5 | 2.6 | 3.0 | -9.0 | 1.6
Nc1c2c(nc3ccc(Br)cc13)N(c1ccccc1)CC2 | -5.1 | 48.4 | -0.5 | -0.4 | 6.1 | 6.2
CC(=O)NC(C)CCc1ccccc1 (centres undefined) | / | / | / | -11.5 | / | -7.2
COC(=O)CN1C(c2ccc(OC)cc2)=Nc2ccc(Cl)cc2C1c1ccccc1 (centres undefined) | 22.9* | / | 1.8 | -9.3 | 24.6* | -7.0
CCCn1c(N)c(C(=O)NS(=O)(=O)c2ccc(C)cc2)c(=O)n(C)c1=O | / | -23.5 | 3.3 | 10.3 | -6.7 | 27.5
CC(=O)N(C)c1ccc(NS(=O)(=O)c2cc(Cl)ccc2Cl)cc1 | / | 13.3 | 4.3 | -28.9 | 21.1* | -12.3
O=C1NC(=S)S/C1=C\c1ccc(SCc2ccccc2)o1 | 4.0 | / | 10.0* | 14.1 | -6.6 | -2.8
COc1nc(-c2ccccc2)ccc1-c1noc(-c2ccccc2)n1 | 0.7 | / | 11.0* | -0.4 | 2.3 | 4.7
COc1ccc2ccccc2c1CN1CCN(Cc2ccccc2)CC1 | 7.9 | 78.4* | 3.1 | -1.1 | 12.3 | -15.6
COc1ccc2c(c1OC)C(=O)OC2n1c(O)c(N=NC(C)=O)c2ccccc21 (centres undefined) | / | / | / | -2.3 | / | 21.2
O=C(CN1C(=O)c2ccccc2C1=O)Nc1sc2c(c1C(=O)NCC1CCCO1)CCC2 (centres undefined) | 1.6 | -36.4 | 6.5 | 12.1 | -2.8 | -2.3
CCn1c(SCc2cccc(C(F)(F)F)c2)nnc1-c1ccco1 | 6.0 | 5.6 | 9.6* | 4.0 | 5.1 | 29.9
CN(C)c1cccc(C(=O)OCC(=O)Nc2ccccc2Cl)c1 | / | 75.0* | 1.3 | -16.8 | 7.0 | -12.4
O=C(C1CCCN1S(=O)(=O)c1ccc(Cl)cc1)N1CCOCC1 (centres undefined) | 1.8 | 62.8 | 1.8 | 10.8 | 1.6 | -0.9
CC1(C)CN=c2s/c(=C\c3ccc(Cl)cc3)c(=O)n2C1 | / | 6.7 | 0.4 | -0.3 | 3.3 | 18.7
O=C(c1cnccn1)N1CCc2c([nH]c3ccccc23)C1c1cccc(Cl)c1 (centres undefined) | / | / | 1.6 | 11.0 | 6.0 | 11.4
CCOc1ccc(C(=O)Nc2cc(C)on2)cc1OCC | -0.5 | 68.8 | 2.1 | 5.3 | -0.6 | -9.6
Cc1ccsc1C(=O)N1CCCC(CCC(=O)NCc2ccc(F)c(F)c2)C1 (centres undefined) | / | / | -0.4 | -4.3 | 4.9 | 15.3
COc1cc(/C=C(\C#N)c2nc3ccccc3n2C)cc(OC)c1O | / | -478.6 | 1.7 | -1.4 | 6.7 | -5.7
NC(=O)CSc1nc(-c2ccccc2)c(-c2ccccc2)o1 | 1.3 | -14.3 | 11.4* | 18.8 | -3.0 | 12.1
O=C(OCC#CCSc1nnc(-c2ccc(Br)cc2)o1)c1ccco1 | 5.5 | / | 10.4* | 0.1 | 7.1 | -3.6
